Screening results: PubChem, The Scripps Research Institute Molecular Screening Center
Most compounds without a hit are left out; they make up all but 4.6% or so of the library.
GPR7 antagonist – GPR7 receptor antagonists, primary screen, cell-based, fluorescence, single concentration. hit rate 1.1% among 290,000. GPR7-expressing cells, fluorescence antagonist assay. Neuropeptides B/W receptor type 1 (Homo sapiens), P48145. AID 1861, 2009. inhibition, % at 4.4 µM; in the data active = inhibition above about 16%, passing the limit was not always enough;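 note: cells stimulated with the agonist NPW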
Target sequence (P48145 whole entry, looked up): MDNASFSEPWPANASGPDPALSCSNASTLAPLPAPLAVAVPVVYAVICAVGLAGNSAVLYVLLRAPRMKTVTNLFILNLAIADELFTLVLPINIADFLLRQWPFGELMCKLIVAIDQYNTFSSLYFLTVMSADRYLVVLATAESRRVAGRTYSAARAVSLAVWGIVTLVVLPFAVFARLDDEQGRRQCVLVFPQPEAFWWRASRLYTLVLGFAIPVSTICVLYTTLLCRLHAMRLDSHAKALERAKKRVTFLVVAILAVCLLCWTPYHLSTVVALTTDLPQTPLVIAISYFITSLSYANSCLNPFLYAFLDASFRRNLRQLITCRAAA
TAAR1 antag – human TAAR1 antagonists, primary screen, Fluo-8 calcium fluorescence, CHO RD-HGA16 cells; inhibition, % at 3 µM; antagonist; hit rate 1.5% among 360,000;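 active = inhibition above a per-plate cutoff, the mean inhibition of test compounds on that plate plus 3 SD, cut at about 49% in these data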
Target sequence (Q96RJ0 whole entry, looked up): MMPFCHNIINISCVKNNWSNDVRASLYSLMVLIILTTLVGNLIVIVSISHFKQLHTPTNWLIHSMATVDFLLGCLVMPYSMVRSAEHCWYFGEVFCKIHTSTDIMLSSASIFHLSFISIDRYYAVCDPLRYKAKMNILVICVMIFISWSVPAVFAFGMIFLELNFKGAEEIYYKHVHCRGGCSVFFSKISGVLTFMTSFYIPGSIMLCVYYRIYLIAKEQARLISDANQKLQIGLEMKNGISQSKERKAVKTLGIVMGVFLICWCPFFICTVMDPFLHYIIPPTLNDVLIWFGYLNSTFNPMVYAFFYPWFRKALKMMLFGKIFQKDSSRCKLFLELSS
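Material: CHO RD-HGA16 cells bearing hTAAR1; compound dosing: one-point dosing, 3 µM nominal final; schedule: dye loading 75 min at 37 °C, then 30 min room temperature; measured by: calcium fluorescence with Fluo-8; control set: vehicle and agonist controls; replication: n of 1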
TAAR1 ag – human TAAR1 agonists, primary screen, Fluo-8 calcium fluorescence, CHO RD-HGA16 cells; vehicle wells 0%, saturating PEA agonist 100%; activation, % at 3 µM; hit rate 0.99% among 360,000; AID 624467, 2012;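 active = activation above the mean activation of all test compounds in the run plus 3 SD, cut at about 38% in these data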
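Signal – calcium-sensitive Fluo-8 signal, excitation 470-495, emission 515-575 nm · System – RD-HGA16 (CHO) cells co-expressing Gα16 and hTAAR1 · Incubation – 17-24 h seeding, 75 min 37 °C dye, 30 min RT · Compound dosing – 3 µM single concentration · Repeats – no replicates (n 1)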
OX1R antag-1 – antagonists of human orexin 1 receptor (OX1R) | OX1R-expressing cells, FRET antagonist read-out | hit rate 1.8% among 330,000 | Orexin/Hypocretin receptor type 1 (Homo sapiens), O43613 | inhibition, % at 6.6 µM | AID 485270, 2010; in the data active = inhibition mostly above about 38%, no sharp cut-off; inactive = mostly below about 40%
CHO parental Ca – ATP-evoked calcium signal inhibitors, parental CHO, primary screen, counter-screen for OX1R antagonist project, cell-based, fluorescence, Fluo-8 calcium dye; parental CHO-K1, ATP-induced calcium, Fluo-8 fluorescence; inhibition, % at 5.6 µM; hit rate 0.63% among 330,000; AID 463079, 2010;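 active = inhibition above that plate's mean sample inhibition plus 3 SD, cut at about 26% in these data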
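test system = CHO parental line | reagent = ATP stimulus | measured by = intracellular calcium via Fluo-8 no-wash fluorescent dye | control set = ATP and no-ATP DMSO wells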
OX1R antag-2 – OX1R (HCRTR1) antagonists, primary screen, fluorescence, CHO/OX1R cells, Fluo-8 calcium, orexin A. Fluo-8 calcium fluorescence. inhibition, % at 5 µM. Orexin/Hypocretin receptor type 1 (Homo sapiens), O43613. hit rate 0.43% among 330,000;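 active = inhibition above its plate's threshold, mean inhibition of all tested compounds on the plate plus 3 SD, cut at about 37% in these data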
GPR7 antag conf – GPR7 receptor antagonists, confirmation, cell-based, fluorescence, single concentration; shares compounds with GPR7 antagonist; GPR7-expressing cells, calcium fluorescence antagonist mode; inhibition, % at 4.4 µM; hit rate 52% among 2,400; AID 1952, 2009; in the data active = inhibition above about 24%;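 note: stimulated with the GPR7 agonist NPW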
MCHR1 antag – MCHR1 antagonists in cells, counter-screen for GPR7 antagonist project, cell-based, fluorescence, human; shares compounds with GPR7 antagonist; MCHR1-expressing cells, fluorescence antagonist assay; inhibition, % at 4.4 µM; hit rate 62% among 2,400; AID 2148, 2009; in the data active = inhibition above about 22%
Numbers stand for hits; – = inactive; · = not tested or not shown.

SMILES	GPR7 antagonist	TAAR1 antag	TAAR1 ag	OX1R antag-1	CHO parental Ca	OX1R antag-2	GPR7 antag conf	MCHR1 antag
COc1ccc(CN(C)C(=O)C23CC4CC(CC(Cl)(C4)C2)C3)c(OC)c1OC	25	–	–	–	–	–	–	23
O=c1[nH]nc(-c2ccc(NCCCO)c([N+](=O)[O-])c2)c2ccccc12	–	–	–	–	–	–	·	·
N#CC(CCc1ccccc1[N+](=O)[O-])(CCc1ccccc1[N+](=O)[O-])C(N)=O	·	–	–	·	·	·	·	·
CCOC(=O)C1CCCN(C(=O)c2cc(-c3ccco3)nc3ccccc23)C1 (stereo not drawn)	·	–	–	–	–	–	·	·
c1ccc2c(CSCCc3ccncc3)cccc2c1	–	–	–	–	–	–	·	·
COc1ccccc1NC(=O)Nc1nc(C(N)CCc2ccccc2)cs1 (stereo not drawn)	·	–	–	·	·	·	·	·
Cn1c(CNC(=O)c2ccccc2F)nnc1SCCOc1ccccc1	–	–	–	–	–	–	·	·
C/C(CC(=O)Nc1cccc2c1CCCC2)=N\NC(=O)c1ccccc1N	25	–	–	–	–	–	–	–
CC(Nc1nc(N2CCCCC2)nc2ccccc12)c1ccccc1 (stereo not drawn)	24.3	–	–	–	–	–	30.3	56.9
O=C(NC1CCCCC1)c1ccc2c(c1)OCO2	–	–	–	–	–	–	·	·
COc1ccccc1NC(=O)CSc1nnc(-c2ccc(NC(C)=O)cc2)n1C	–	–	–	–	–	–	·	·
O=C(COC(=O)c1cc([N+](=O)[O-])ccc1N1CCOCC1)NCc1ccc(Cl)cc1Cl	24	–	–	–	–	–	35	36
O=C(NC(=S)Nc1cccc2cccnc12)c1ccccc1	–	–	–	–	–	–	·	·
CC(=O)c1ccc(OCC(O)CN(C)CCOc2ccc(Br)cc2)cc1 (stereo not drawn)	23.4	–	–	–	–	–	37.0	54.8
Cc1cccc2c(Cl)cc(=O)[nH]c12	–	–	–	·	·	·	·	·
O=C(Cc1ccc(F)cc1)N1CCC2(CC1)NCCc1[nH]cnc12	–	–	–	–	–	–	·	·
CCOC(=O)c1c(NC(=O)CSc2ncccn2)sc2c1CCN(Cc1ccccc1)C2	27	–	–	·	·	·	–	51
OC(CNCC1CCCO1)Cn1c2ccc(Cl)cc2c2cc(Cl)ccc21 (stereo not drawn)	53.0	–	–	–	–	–	53.1	54.0
C/C(=N\NC(=O)CCn1nnc2ccccc21)c1ccco1	21	–	–	–	–	–	–	–
O=C(Nc1ccc(N2CCN(c3ncccc3C(F)(F)F)CC2)nc1)c1cccs1	21	75	–	–	–	–	35	81
OCCN1CCN(CC(O)COc2ccc(Cl)cc2)CC1 (stereo not drawn)	–	–	–	–	–	–	·	·
O=C(N/N=C/c1c[nH]c2ccccc12)c1ccccc1	–	–	–	–	–	–	·	·
COc1cc(OC)c(S(=O)(=O)N2CCCCC2)cc1S(=O)(=O)N1CCCCC1	47.7	–	–	–	–	–	46.3	–
CCCCOCCCNC(=O)C[C@@H]1C[C@@]2(C(=O)OCC)CCC=C2N(Cc2ccco2)C1=O	·	–	–	·	·	·	·	·
CSCC[C@H](NC(=O)c1ccc2ccccc2c1)C(=O)N1CCC2(CC1)NCCc1[nH]cnc12	–	–	–	–	–	–	·	·
SMILES	GPR7 antagonist	TAAR1 antag	TAAR1 ag	OX1R antag-1	CHO parental Ca	OX1R antag-2	GPR7 antag conf	MCHR1 antag
COc1cc2oc(=O)cc(CN3CCN(c4ccccc4OC)CC3)c2cc1Cl	·	–	–	·	·	·	·	·
COc1ccc2c(c1OC)C(=O)N(c1cccc(C)c1)C2	–	–	–	–	–	–	·	·
O=C(CSc1nc2ccc(NC(=O)c3ccccc3C(=O)O)cc2s1)Nc1ccc(F)c([N+](=O)[O-])c1	26	–	–	–	–	–	26	66
CCN(CC)S(=O)(=O)c1ccc(NC(=O)c2ccc(N(C)S(C)(=O)=O)cc2)cc1	32.3	–	–	–	–	–	43.9	58.0
CC1(C)CC(=O)c2c(nc(SCC(=O)Nc3nsc(-c4ccccc4)n3)c(C#N)c2-c2ccccc2)C1	–	–	–	–	–	–	·	·
CCOC1=C2[C@@H](CN(S(=O)(=O)c3ccc(C)cc3)[C@H]2c2ccccc2F)[C@H]2C(=O)NC(=O)[C@H]2C1	·	–	–	·	·	·	·	·
O=C(Nc1nc2c(F)cc(F)cc2s1)C1CC1	22.7	–	–	–	–	–	–	33.8
CSc1ccc(C(O)c2ncc(-c3cccc(OCc4ccccc4)c3)[nH]2)cc1 (stereo not drawn)	·	–	–	·	·	·	·	·
Cc1nc2ccc(S(=O)(=O)Nc3ccccc3C)cc2s1	25	·	·	–	–	–	–	35
O=C(N/C(=C\c1ccc(Cl)cc1)C(=O)N1CCCCC1)c1ccco1	–	–	–	–	–	–	·	·
Cc1ccc(CNC(=O)C2CC(c3cccc([N+](=O)[O-])c3)=NO2)cc1 (stereo not drawn)	31.9	–	–	–	–	–	–	33.9
CCC(=O)c1ccc(OCC(O)Cn2c(C)nc3ccccc32)cc1 (stereo not drawn)	27.7	–	–	–	–	–	–	57.2
CC1CCCN(S(=O)(=O)c2ccc(S(=O)(=O)NC(C)c3cccs3)cc2)C1 (stereo not drawn)	47.9	–	–	–	–	–	53.2	31.9
COc1ccc(-c2nc(SCC(=O)NC3CCCCC3)n[nH]2)cc1	23	–	–	·	·	·	–	35
N#Cc1ccc(NC(=O)Nc2ccc(Cl)cc2)cc1	30.4	–	–	100.3	75.3	67.8	58.0	56.9
Oc1ccccc1OCC(O)c1ccccc1 (stereo not drawn)	–	–	–	–	–	–	·	·
O=C(C1=C(O)C(=O)N(CCN2CCOCC2)C1c1ccc([N+](=O)[O-])cc1)c1cccs1 (stereo not drawn)	–	·	·	–	–	–	·	·
COc1cc(/C=N/N2CCN(Cc3ccccc3)CC2)cc(OC)c1OC(C)=O	–	–	–	–	–	–	·	·
